Experimental findings from ChEMBL document CHEMBL3421533, “The Discovery of Orally Bioavailable Tyrosine Threonine Kinase (TTK) Inhibitors: 3-(4-(heterocyclyl)phenyl)-1H-indazole-5-carboxamides as Anticancer Agents” (J Med Chem, 2015) are described below.

Data set [1] can be described thus: Antitumor activity against human HCT116 cells xenografted in nude mouse assessed as tumor growth inhibition at 30 mg/kg, po qd administered for 21 days measured on day 22 relative to vehicle-treated control. The data set is classed as functional. The conditions noted are these: HCT-116, read-out: TGI.
The target in data set [2] is T1, Dual specificity protein kinase TTK (Homo sapiens, UniProt P33981).
T1 sequence (P33981 whole entry): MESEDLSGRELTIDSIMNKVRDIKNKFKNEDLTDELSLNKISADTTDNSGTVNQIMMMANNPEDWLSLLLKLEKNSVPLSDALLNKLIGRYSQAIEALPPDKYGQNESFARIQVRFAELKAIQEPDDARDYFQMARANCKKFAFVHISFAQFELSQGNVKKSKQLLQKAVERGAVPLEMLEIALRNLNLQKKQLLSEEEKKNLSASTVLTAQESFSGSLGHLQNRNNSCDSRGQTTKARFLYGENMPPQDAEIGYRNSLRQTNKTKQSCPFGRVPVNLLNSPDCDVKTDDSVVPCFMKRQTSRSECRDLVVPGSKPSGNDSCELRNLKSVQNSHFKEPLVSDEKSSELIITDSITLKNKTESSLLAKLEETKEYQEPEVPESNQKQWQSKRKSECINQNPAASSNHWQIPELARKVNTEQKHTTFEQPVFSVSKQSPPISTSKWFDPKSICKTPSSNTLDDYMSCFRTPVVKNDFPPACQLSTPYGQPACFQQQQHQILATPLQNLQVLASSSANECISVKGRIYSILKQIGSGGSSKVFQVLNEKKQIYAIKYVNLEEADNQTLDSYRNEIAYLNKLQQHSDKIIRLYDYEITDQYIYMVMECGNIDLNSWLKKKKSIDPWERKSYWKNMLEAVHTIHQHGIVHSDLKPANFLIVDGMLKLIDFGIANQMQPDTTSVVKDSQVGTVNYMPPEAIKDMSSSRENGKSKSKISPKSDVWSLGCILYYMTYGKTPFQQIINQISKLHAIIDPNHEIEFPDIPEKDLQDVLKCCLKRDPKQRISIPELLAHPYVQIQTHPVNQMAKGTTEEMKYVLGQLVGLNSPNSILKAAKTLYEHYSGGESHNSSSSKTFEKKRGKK
The data set can be described thus: Inhibition of TTK (unknown origin) using p38 MAPK as substrate by fluorescence assay.

A short description of data set [3]: AUCinfinity in Sprague-Dawley rat at 1 mg/kg, iv by LC-MS/MS analysis. The data set is classed as ADME, organism-based. Also noted: time infinity, dose 1 mg/kg, route intravenous. The conditions noted are these: plasma.
Data set [4] is described as follows: AUCinfinity in Sprague-Dawley rat at 5 mg/kg, po by LC-MS/MS analysis. Format: ADME, organism-based. Also noted: time infinity, dose 5 mg/kg, route oral. To be noted: plasma.
A short description of data set [5]: Clearance in Sprague-Dawley rat at 1 mg/kg, iv by LC-MS/MS analysis. The data set is classed as ADME, organism-based. Also noted: dose 1 mg/kg, route intravenous. The conditions noted are these: in vivo.
The next data set deals with Cytochrome P450 3A4 (Homo sapiens, UniProt P08684). The data set can be described thus: Inhibition of human CYP3A4 using BFC as substrate preincubated for 10 mins followed by enzyme/substrate addition measured after 30 mins by fluorescence assay. The data set is classed as ADME.
Chain of Cytochrome P450 3A4 (P08684 whole entry, the tested form may be a part): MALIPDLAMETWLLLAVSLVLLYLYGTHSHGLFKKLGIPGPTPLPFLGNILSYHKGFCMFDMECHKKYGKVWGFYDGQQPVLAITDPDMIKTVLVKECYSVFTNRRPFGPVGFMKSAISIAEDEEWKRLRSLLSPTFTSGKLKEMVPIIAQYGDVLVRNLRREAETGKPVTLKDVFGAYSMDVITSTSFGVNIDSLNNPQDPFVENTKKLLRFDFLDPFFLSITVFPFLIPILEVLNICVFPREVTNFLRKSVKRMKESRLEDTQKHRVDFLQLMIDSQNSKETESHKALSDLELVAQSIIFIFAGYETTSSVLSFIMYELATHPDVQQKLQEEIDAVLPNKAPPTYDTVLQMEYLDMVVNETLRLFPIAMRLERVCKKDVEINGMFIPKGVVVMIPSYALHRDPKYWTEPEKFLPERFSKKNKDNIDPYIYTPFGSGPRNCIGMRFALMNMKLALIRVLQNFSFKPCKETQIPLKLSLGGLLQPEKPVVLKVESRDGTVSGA
Data set [6] deals with T1, Dual specificity protein kinase TTK. The data set can be described thus: Inhibition of amino terminal GST-fused full length human TTK using His6-SUMO-TTK-N as substrate preincubated for 15 mins prior to ATP addition by indirect ELISA detection system.
A further data set relates to MDA-MB-468. As to the kind of experiment: Cytotoxicity against human MDA-MB-468 cells after 5 days by sulforhodamine B assay. Format: functional. An outline of the steps:
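Cancer lines were seeded at 800–6000 cells per well according to growth rate, 24 h before compound overlay. After culture, cells were fixed in situ and stained with sulforhodamine B. GI50 values were derived by curve fitting.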
(In general: The SRB assay estimates cell density from bound dye.)

Data set [7] in a line: Antitumor activity against human HCT116 cells xenografted in athymic CD1 nude mouse assessed as tumor growth inhibition at 100 mg/kg, po qd administered for 21 days measured 3 times per week during compound dosing relative to vehicle-treated control. To be noted: HCT-116, 504 h, read-out: TGI. The data set is classed as functional. In a few lines: (§1)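 HCT116 cells (5 million) were injected subcutaneously into the right flank of 6–8 week old female athymic CD-1 nude mice. At a mean tumor volume of 80–120 mm³, mice were randomized (n = 8). Dosing was oral, daily for 21 days, in 10% NMP/40% PEG400/50% DI water, at the MTD and ~2/3 MTD. Tumors were measured three times weekly, volume x²y/2, and TGI was taken against vehicle.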
Background: A xenograft is tissue or cells of one species grown in another, often human tumour cells in immunodeficient mice.

Data set [8] has as its target Aurora kinase B/Inner centromere protein (Homo sapiens, UniProt Q96GD4). The data set can be described thus: Inhibition of AURKB/INCENP (unknown origin) preincubated for 15 mins prior to ATP addition by FRET-based homogenous assay. Format: protein-complex assay. In a few lines: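 The enzyme was AURKB/INCENP in a FRET-based homogeneous assay run to kit specifications, with ATP at 128 μM. […] Each IC50 came from a single determination, reported with its standard fitting error.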

A short description of data set [9]: Toxicity in po dosed athymic CD1 nude mouse assessed as body weight loss in excess 20% and deemed moribund administered as qd for 21 days measured 3 times per week during compound dosing. The conditions noted are these: in vivo. Format: organism-based.
Data set [10] deals with Mus musculus. As to the kind of experiment: AUCinfinity in athymic CD1 nude mouse at 10 mg/kg, po by LC-MS/MS analysis. The data set is classed as ADME, organism-based, Plasma. Also noted: time infinity, dose 10 mg/kg, route oral. To be noted: in vivo.
Data set [11] can be described thus: Antitumor activity against human HCT116 cells xenografted in athymic CD1 nude mouse assessed as tumor growth inhibition at 150 mg/kg, po qd administered for 21 days measured 3 times per week during compound dosing relative to vehicle-treated control. Format: functional. To be noted: HCT-116, 504 h, read-out: TGI. An outline of the steps:
as §1

Data set [12] in a line: Half life in Sprague-Dawley rat at 1 mg/kg, iv by LC-MS/MS analysis. More on the design: dose 1 mg/kg, route intravenous. Format: ADME, organism-based. The conditions noted are these: in vivo.
The subject of data set [13] is Mus musculus. The data set can be described thus: Cmax in athymic CD1 nude mouse at 10 mg/kg, po by LC-MS/MS analysis. Also noted: dose 10 mg/kg, route oral. To be noted: in vivo. The data set is classed as ADME, organism-based.
Data set [14] is described as follows: Cytotoxicity against human OVCAR3 cells after 5 days by sulforhodamine B assay. Format: functional, OVCAR-3.
Data set [15] can be described thus: Oral bioavailability in Sprague-Dawley rat at 5 mg/kg by LC-MS/MS analysis. The data set is classed as ADME, organism-based. To be noted: in vivo.

Chain of Aurora kinase B/Inner centromere protein (Q96GD4 whole entry): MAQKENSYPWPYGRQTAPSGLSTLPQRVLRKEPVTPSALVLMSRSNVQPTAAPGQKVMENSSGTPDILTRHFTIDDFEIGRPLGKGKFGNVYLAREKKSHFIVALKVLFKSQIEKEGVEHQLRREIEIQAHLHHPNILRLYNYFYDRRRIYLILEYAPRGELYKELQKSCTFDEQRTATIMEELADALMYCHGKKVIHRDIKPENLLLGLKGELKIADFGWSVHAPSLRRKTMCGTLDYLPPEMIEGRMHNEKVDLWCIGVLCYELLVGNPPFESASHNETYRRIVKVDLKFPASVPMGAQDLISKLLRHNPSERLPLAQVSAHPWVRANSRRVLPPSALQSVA
Chain of Aurora kinase B/Inner centromere protein (Q9NQS7 whole entry, further chain): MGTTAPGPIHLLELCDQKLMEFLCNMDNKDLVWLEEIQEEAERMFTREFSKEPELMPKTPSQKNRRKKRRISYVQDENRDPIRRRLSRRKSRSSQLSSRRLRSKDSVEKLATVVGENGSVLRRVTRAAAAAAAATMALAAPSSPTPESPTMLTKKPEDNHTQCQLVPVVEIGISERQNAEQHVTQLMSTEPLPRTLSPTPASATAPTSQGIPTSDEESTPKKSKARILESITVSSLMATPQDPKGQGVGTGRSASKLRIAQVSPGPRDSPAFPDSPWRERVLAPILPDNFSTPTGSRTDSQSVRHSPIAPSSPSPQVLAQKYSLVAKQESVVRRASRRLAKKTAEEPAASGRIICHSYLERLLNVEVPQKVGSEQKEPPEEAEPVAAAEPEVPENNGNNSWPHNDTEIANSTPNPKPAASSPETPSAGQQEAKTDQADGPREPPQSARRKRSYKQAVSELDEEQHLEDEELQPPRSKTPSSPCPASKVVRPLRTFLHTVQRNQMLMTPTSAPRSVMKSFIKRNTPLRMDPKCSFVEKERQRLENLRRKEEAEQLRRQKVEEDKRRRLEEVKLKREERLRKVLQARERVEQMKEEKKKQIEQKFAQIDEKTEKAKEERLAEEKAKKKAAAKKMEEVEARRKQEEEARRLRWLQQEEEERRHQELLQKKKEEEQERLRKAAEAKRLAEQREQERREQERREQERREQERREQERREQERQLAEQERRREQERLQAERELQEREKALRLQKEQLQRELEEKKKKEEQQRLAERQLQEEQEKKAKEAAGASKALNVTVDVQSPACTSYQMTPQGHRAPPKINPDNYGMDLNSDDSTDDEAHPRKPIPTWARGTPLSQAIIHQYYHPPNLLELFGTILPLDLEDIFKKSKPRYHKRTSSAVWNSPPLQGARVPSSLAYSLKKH

In the case of `Cc1cc(N2CCOCC2)ccc1Nc1nc(NC2CCCCC2)c2nc[nH]c2n1`, the inhibition in vivo at 30 mg/kg in data set [1] stood at 49%.

Broadly, the IC50 is the concentration at which inhibition is half-maximal. Read a low IC50 as inhibition by little substance. Regarding `CC(C)(O)CNc1cc(NC2CCCCC2)nn2c(-c3ccc(C(=O)NC4CC4)cc3)cnc12`, the midpoint of inhibition in [2], the IC50, lay at 13 nM.

By AUC(0-inf) is commonly meant total exposure, with the tail of the curve extrapolated. In general, clearance refers to the rate of elimination divided by the concentration. Read a high clearance as efficient removal. One may read the GI50 as the concentration giving 50% growth inhibition. Broadly, the AUC is concentration integrated over time. A low value points to low exposure. One may read the half-life as the time in which the quantity being followed falls by half. Lower therefore signals fast loss. In general, Cmax refers to the maximum level reached in the sampled fluid or tissue. A word on the bioavailability: it is dose-corrected exposure relative to a reference, in per cent. High values mean good availability, low ones poor availability. Regarding `O=C(N[C@H](c1ccccn1)C1CC1)c1ccc2[nH]nc(-c3ccc(N4[C@H]5CC[C@H]4CC(O)C5)cc3)c2c1` (stereo in doubt; 86), the AUC(0-inf) in [3] came out at 360 ng·h/mL; in [4], 430 ng·h/mL. The compound further returned a clearance in data set [5] of 46 mL/min/kg. Moreover, the IC50 stood at 1700 nM on Cytochrome P450 3A4, 1.6 nM in [6] and 790 nM in data set [8]. For the same compound, the values for the GI50 (in the data set on MDA-MB-468; in data set [14]) were 90 nM and 170 nM, respectively. Further, the inhibition in vivo at 100 mg/kg in data set [7] was 5%. For the same compound, in [9], the MTD at 504 h is 150 mg/kg. In the data set with Mus musculus [10], the AUC turned out to be 1.6 µg·h/mL. Moreover, the inhibition in vivo at 150 mg/kg in data set [11] turned out to be 53%. In data set [12], this compound had a half-life of 54 min. Also, in the data set on Mus musculus [13], the Cmax turned out to be 0.8 µg/mL. In data set [15], this compound had a bioavailability of 24%.
